Measured values: ChEMBL document CHEMBL1149538, “A high-throughput assay for O-GlcNAc transferase detects primary sequence preferences in peptide substrates” (Bioorg Med Chem Lett, 2007)
Where a SMILES comes first, the peptide text is derived from it.

Columns and labels:
Conditions in all cases: BL21-DE3
[1] = target: T1, UDP-N-acetylglucosamine--peptide N-acetylglucosaminyltransferase 110 kDa subunit (Homo sapiens) (UniProt O15294); test: Binding affinity to human OGT expressed in Escherichia coli […] cells assessed as alpha-FLAG-HRP activity relative to alpha-A-crystallin peptide by azido-ELISA
T1 sequence (whole entry): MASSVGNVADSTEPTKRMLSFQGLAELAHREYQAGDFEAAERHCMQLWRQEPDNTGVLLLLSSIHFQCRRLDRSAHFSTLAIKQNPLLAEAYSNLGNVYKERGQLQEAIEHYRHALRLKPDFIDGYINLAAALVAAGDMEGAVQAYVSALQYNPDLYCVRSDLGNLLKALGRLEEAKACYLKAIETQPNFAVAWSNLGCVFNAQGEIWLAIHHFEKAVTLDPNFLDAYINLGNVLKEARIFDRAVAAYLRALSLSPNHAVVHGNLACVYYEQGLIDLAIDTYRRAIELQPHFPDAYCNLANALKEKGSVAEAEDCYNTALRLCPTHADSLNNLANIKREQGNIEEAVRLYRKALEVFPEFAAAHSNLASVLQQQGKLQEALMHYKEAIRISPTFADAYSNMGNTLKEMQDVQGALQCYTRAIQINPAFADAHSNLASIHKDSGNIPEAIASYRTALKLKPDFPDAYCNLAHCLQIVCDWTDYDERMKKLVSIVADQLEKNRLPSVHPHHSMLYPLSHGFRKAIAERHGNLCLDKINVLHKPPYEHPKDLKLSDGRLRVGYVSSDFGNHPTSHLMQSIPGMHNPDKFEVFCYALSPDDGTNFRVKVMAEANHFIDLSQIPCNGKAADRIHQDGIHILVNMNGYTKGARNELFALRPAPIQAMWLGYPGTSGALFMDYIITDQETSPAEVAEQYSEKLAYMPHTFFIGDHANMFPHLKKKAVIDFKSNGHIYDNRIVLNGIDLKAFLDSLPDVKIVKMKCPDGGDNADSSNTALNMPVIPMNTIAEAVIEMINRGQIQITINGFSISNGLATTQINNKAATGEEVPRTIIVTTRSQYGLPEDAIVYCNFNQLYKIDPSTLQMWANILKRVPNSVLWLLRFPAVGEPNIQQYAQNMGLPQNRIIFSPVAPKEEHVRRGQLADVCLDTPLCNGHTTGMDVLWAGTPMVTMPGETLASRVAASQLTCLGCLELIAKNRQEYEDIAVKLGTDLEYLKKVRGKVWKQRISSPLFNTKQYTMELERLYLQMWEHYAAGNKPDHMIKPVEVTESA
Method in brief: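 Biotinylated peptides are reacted at saturating levels with Ni-column-purified human OGT from E. coli BL21(DE3), plus UDP-GlcNAz 62.5 μM, MgCl2 12.5 μM and β-mercaptoethanol 1 mM, for 4 h at 37 °C. Reactions are stopped with pH 4.5 sodium acetate and captured on NeutrAvidin. Product is tagged with phosphine-FLAG, detected by anti-FLAG-HRP/TMB at A450, normalized to the parent peptide after Ala-peptide background subtraction. Data are from 3 experiments, each in triplicate.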

[2] = substrate: CC[C@H](C)[C@H](NC(=O)[C@H](C)N)C(=O)N1CCC[C@H]1C(=O)N[C@H](C(=O)N[C@@H](CO)C(=O)N[C@@H](CCCNC(=N)N)C(=O)N[C@@H](C)C(=O)N[C@@H](CCC(=O)O)C(=O)N[C@@H](CCCCN)C(=O)O)C(C)C; test: (§1) Binding affinity to human OGT expressed in Escherichia coli […] cells by azido-ELISA
Method in brief: (§2)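 Km is derived from the azido-ELISA using Ni-purified human OGT expressed in E. coli BL21(DE3), with UDP-GlcNAz as donor, MgCl2 and β-mercaptoethanol, incubated at 37 °C. Biotinylated peptide product is captured on NeutrAvidin, Staudinger-tagged with phosphine-FLAG (0.2 mM, 2 h, 37 °C), and quantified by anti-FLAG-HRP with TMB at 450 nm.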

[3] = substrate: CC[C@H](C)[C@H](NC(=O)[C@H](C)N)C(=O)N1CCC[C@H]1C(=O)N[C@H](C(=O)N[C@@H](CO)C(=O)N[C@@H](CCCNC(=N)N)C(=O)N1CCC[C@H]1C(=O)N[C@@H](CCC(=O)O)C(=O)N[C@@H](CCCCN)C(=O)O)C(C)C; test: as §1; method in brief: as §2
[4] = substrate: CC[C@H](C)[C@H](NC(=O)[C@H](C)N)C(=O)N1CCC[C@H]1C(=O)N[C@H](C(=O)N[C@@H](CO)C(=O)N[C@@H](CCCNC(=N)N)C(=O)N[C@@H](CCC(=O)O)C(=O)N[C@@H](CCC(=O)O)C(=O)N[C@@H](CCCCN)C(=O)O)C(C)C; test: as §1; method in brief: as §2

In the case of CC[C@H](C)[C@H](NC(=O)[C@H](C)N)C(=O)N1CCC[C@H]1C(=O)N[C@H](C(=O)N[C@@H](CO)C(=O)N[C@@H](CCCNC(=N)N)C(=O)N[C@@H](CCCNC(=N)N)C(=O)N[C@@H](CCC(=O)O)C(=O)N[C@@H](CCCCN)C(=O)O)C(C)C (H-AIPVSRREK-OH), the Activity [1] is reported as 0.6.

CC[C@H](C)[C@H](NC(=O)[C@H](C)N)C(=O)N[C@@H](CCCNC(=N)N)C(=O)N[C@H](C(=O)N[C@@H](CO)C(=O)N[C@@H](CCCNC(=N)N)C(=O)N[C@@H](CCC(=O)O)C(=O)N[C@@H](CCC(=O)O)C(=O)N[C@@H](CCCCN)C(=O)O)C(C)C (H-AIRVSREEK-OH) showed an Activity [1] of 0.2.

B1: UDP-N-acetylglucosamine--peptide N-acetylglucosaminyltransferase 110 kDa subunit (Homo sapiens), O15294 (protein)
chain: MASSVGNVADSTEPTKRMLSFQGLAELAHREYQAGDFEAAERHCMQLWRQEPDNTGVLLLLSSIHFQCRRLDRSAHFSTLAIKQNPLLAEAYSNLGNVYKERGQLQEAIEHYRHALRLKPDFIDGYINLAAALVAAGDMEGAVQAYVSALQYNPDLYCVRSDLGNLLKALGRLEEAKACYLKAIETQPNFAVAWSNLGCVFNAQGEIWLAIHHFEKAVTLDPNFLDAYINLGNVLKEARIFDRAVAAYLRALSLSPNHAVVHGNLACVYYEQGLIDLAIDTYRRAIELQPHFPDAYCNLANALKEKGSVAEAEDCYNTALRLCPTHADSLNNLANIKREQGNIEEAVRLYRKALEVFPEFAAAHSNLASVLQQQGKLQEALMHYKEAIRISPTFADAYSNMGNTLKEMQDVQGALQCYTRAIQINPAFADAHSNLASIHKDSGNIPEAIASYRTALKLKPDFPDAYCNLAHCLQIVCDWTDYDERMKKLVSIVADQLEKNRLPSVHPHHSMLYPLSHGFRKAIAERHGNLCLDKINVLHKPPYEHPKDLKLSDGRLRVGYVSSDFGNHPTSHLMQSIPGMHNPDKFEVFCYALSPDDGTNFRVKVMAEANHFIDLSQIPCNGKAADRIHQDGIHILVNMNGYTKGARNELFALRPAPIQAMWLGYPGTSGALFMDYIITDQETSPAEVAEQYSEKLAYMPHTFFIGDHANMFPHLKKKAVIDFKSNGHIYDNRIVLNGIDLKAFLDSLPDVKIVKMKCPDGGDNADSSNTALNMPVIPMNTIAEAVIEMINRGQIQITINGFSISNGLATTQINNKAATGEEVPRTIIVTTRSQYGLPEDAIVYCNFNQLYKIDPSTLQMWANILKRVPNSVLWLLRFPAVGEPNIQQYAQNMGLPQNRIIFSPVAPKEEHVRRGQLADVCLDTPLCNGHTTGMDVLWAGTPMVTMPGETLASRVAASQLTCLGCLELIAKNRQEYEDIAVKLGTDLEYLKKVRGKVWKQRISSPLFNTKQYTMELERLYLQMWEHYAAGNKPDHMIKPVEVTESA
With B1 the Km [2] was 0.5 µM, the Km [3] was 0.8 µM and the Km [4] was 8.7 µM.
